Assay results from ChEMBL document CHEMBL1128731, “Furanfurin and thiophenfurin: two novel tiazofurin analogues. Synthesis, structure, antitumor activity, and interactions with inosine monophosphate dehydrogenase” (J Med Chem, 1995).

Assays:
B16 = test: Inhibitory concentration against B16 melanoma cell lines; Inactive until a maximum tested concentration of 200 uM; assay type: functional, cell-based, Mus musculus
Procedure, shortened: (§1)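 Cells in log phase plated with a range of drug concentrations (B16 5×10^3 cells/well; P388, L1210, LLC 10^4 cells/well; HL-60, K562, LoVo 2.5×10^5 cells/well). Growth read by modified MTT after 72 h drug contact at 37 °C. IC50 taken as the concentration reducing optical absorption by 50%, from Chou regression analysis. Maximum concentration tested 200 μM.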

HL-60 = test: Inhibitory concentration against HL-60 human promyelocytic leukemia cell lines; inactive until a maximum tested concentration of 200 uM; assay type: functional, cell-based; procedure, shortened: as §1
K562 [1] = test: Formation of NAD analogue by compound at 100 uM concentration against human myelogenous leukemia K562; assay type: functional
Procedure, shortened: (§2)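 K562 cells (1×10^7/10 mL) were labeled with 185 nM [2,8-3H]adenosine for 1 h at 37 °C, then given saline or analogue for 2 h. Cells were pelleted, washed with PBS and extracted in cold 10% trichloroacetic acid. Extracts were neutralized with 0.5 M tri-n-octylamine in freon and run on SAX HPLC with ammonium phosphate buffer. Results are pmol NAD analogue per 10^9 cells.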

K562 [2] = test: Formation of NAD analogue by compound at 50 uM concentration against human myelogenous leukemia K562; assay type: functional; procedure, shortened: as §2
K562 [3] = test: Inhibitory concentration determined against K562 human myelogenous leukemia cell lines; inactive until a maximum tested concentration of 200 uM; assay type: functional, cell-based; procedure, shortened: as §1
[4] = tested on: Lewis lung carcinoma cell line; test: Inhibitory concentration against LLC Lewis lung carcinoma cell lines; Inactive until a maximum tested concentration of 200 uM; assay type: functional, cell-based, Mus musculus; procedure, shortened: as §1
L1210 = test: Inhibitory concentration against L1210 murine lymphocytic leukemia cell lines; inactive until a maximum tested concentration of 200 uM; assay type: functional, cell-based, Mus musculus; procedure, shortened: as §1
LoVo = test: Inhibitory concentration against LoVo human colon adenocarcinoma cell lines; Inactive until a maximum tested concentration of 200 uM; assay type: functional, cell-based; procedure, shortened: as §1
P388 = test: Inhibitory concentration against P388 murine lymphocytic leukemia cell lines; Inactive until a maximum tested concentration of 200 uM; assay type: functional, cell-based, Mus musculus; procedure, shortened: as §1

NC(=O)c1coc([C@@H]2O[C@H](CO)[C@@H](O)[C@H]2O)c1
124 pmol/10^9 cells: Formation (K562 [1])
49.4 pmol/10^9 cells: Formation (K562 [2])
Not Active: IC50 (B16) | IC50 (HL-60) | IC50 (K562 [3]) | IC50 [4] | IC50 (L1210) | IC50 (LoVo) | IC50 (P388)
